We go through 30 compounds from PubChem BioAssay AID624467 (The Scripps Research Institute Molecular Screening Center, 2012).

Each structure is given as a SMILES string. The campaign covered roughly 360,000 compounds. About 3,600 (1%) were called active.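 Rule for the calls: active = activation above the mean activation of all test compounds in the run plus 3 SD (cut at about 38% in these data); inactive = the rest.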 The entries come from a sample that favours actives as a whole.

The assay deals with Trace amine-associated receptor 1 (Homo sapiens) (UniProt Q96RJ0). The experiment in a line: human TAAR1 agonists, primary screen, Fluo-8 calcium fluorescence, CHO RD-HGA16 cells (AID 624467). As to conditions: CHO RD-HGA16 TAAR1, Fluo-8 calcium fluorescence; at 3 µM; active compounds read high; vehicle wells 0%, saturating PEA agonist 100%. The essentials: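 Assay system: CHO-derived RD-HGA16 cells with stable Gα16 and human TAAR1; timing: 17-24 h seeding, 75 min 37 °C dye, 30 min RT; read-out: % activation from peak over basal fluorescence ratio, DMSO-to-PEA scaled; measured by: kinetic Fluo-8 calcium fluorescence; benchmarks: low control DMSO, high control PEA (EC100); doses: 3 µM single concentration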
Trace amine-associated receptor 1 (Homo sapiens), sequence (Q96RJ0 whole entry, looked up): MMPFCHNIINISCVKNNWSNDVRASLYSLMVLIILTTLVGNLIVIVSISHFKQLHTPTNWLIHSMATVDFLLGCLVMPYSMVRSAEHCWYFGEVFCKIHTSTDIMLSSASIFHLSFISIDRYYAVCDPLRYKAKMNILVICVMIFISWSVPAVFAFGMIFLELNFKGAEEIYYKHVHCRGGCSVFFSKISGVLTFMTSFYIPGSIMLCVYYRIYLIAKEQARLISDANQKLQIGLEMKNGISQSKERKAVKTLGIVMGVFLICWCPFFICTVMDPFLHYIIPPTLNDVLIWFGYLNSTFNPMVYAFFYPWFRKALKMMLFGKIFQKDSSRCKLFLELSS
For the compound `CC1CCN(C(=O)c2ncn3c2C(=O)N[C@@H](C)C3)CC1`, the activation was 0.53% (inactive). Then `Cc1nn(C)cc1N1C(=O)c2cccc3c(N)ccc(c23)C1=O`, with 83.9% (active); and `COc1ccc(OC)c(NC(=O)c2ccc3c(c2)CCN3S(C)(=O)=O)c1`, with 2.63% (inactive).

For `CC(C)Nc1nnc(SCC(=O)c2c[nH]c3ccccc23)s1`, the activation was 1.89% (inactive). Then `OC(c1ccccc1)(c1ccccc1)C1CCN(CCCOc2ccc(-c3ccsc3)cc2)CC1`, with 35.3% (inactive); and `Nc1ncnc2c1ncn2[C@@H]1O[C@H](C(=O)N[C@@H](CCc2ccccc2)C(=O)NCC(=O)N2CCOCC2)[C@@H](O)[C@H]1O`, with 0.02% (inactive); and `Cc1ccc(Sc2cc(N3CCOCC3)nc(-c3ccccc3)n2)cc1`, with 48.2% (active). For `CCC(C)NC(=O)c1ccc(NC(=O)CC2SC(N3CCCCC3)=NC2=O)cc1` (stereo not given) the value was 1.77% (inactive); for `CCCNC(=O)C1(C)CCN(Cc2ccc(Cl)c(Cl)c2)C1` (stereo not given), 1.99% (inactive); for `COc1ccc(NS(=O)(=O)c2cc3c(cc2C)N(C(C)=O)CCO3)cc1`, 1.33% (inactive). For `COc1ccc(NC(=O)C(=O)NCC(c2ccco2)N2CCc3ccccc3C2)cc1` (stereo not given), the activation was 62.3% (active).

`CCOc1ccc(Cl)cc1-c1cc(C(=O)NCc2cccs2)[nH]n1`: the activation is 0.34% (inactive). For the compound `NC(=O)C1CCN(C(=O)c2cn(-c3ccccc3)nc2-c2cccnc2)CC1`, the activation is 1.55% (inactive).

Take `Cn1c(=O)c2c(ncn2CCc2ccccc2)n(C)c1=O`: the activation was 2.07% (inactive). With `CCOc1ccc(/C=C(/NC(=O)c2ccccc2)C(=O)NCCC(=O)O)cc1`, the activation is 5.67% (inactive). Turning to `O=S(=O)(NCCc1ccccc1)c1ccccc1`, the activation was 15.9% (inactive). For `CCCc1c(-c2ccccc2F)ncn1Cc1ccccc1OC` the value was 5.04% (inactive); for `COc1cccc(CNC(=O)[C@H]2CCCN2C(=O)[C@H]2CCCN2C(=O)C2CCCCC2)c1`, 2.02% (inactive). For `COc1cccc(-c2cnc(OC(C)(C)C)nc2OC(C)(C)C)c1` the value was 47.4% (active).

With `COC(=O)c1ccc(CN2C(=O)[C@]3(OCCC=C[C@H]3C)c3c(Br)cccc32)cc1`, the activation was 2.59% (inactive). Then `COc1ccc(NC(=O)c2sc(N3CCOCC3)nc2-c2ccccc2)c(OC)c1`, with -1.31% (inactive). As for `NC(Cc1ccccc1)c1csc(Nc2cc(Oc3ccccc3)ncn2)n1` (stereo not given), the activation was 69.5% (active). In the case of `COc1ccccc1Cc1c(-c2ccc(Cl)cc2)nc2c3ccccc3ccn12`, the activation is 0.7% (inactive).

With `COc1cc(/C=N\NC(=O)c2nonc2N)c(OC)cc1Br`, the activation was 1.69% (inactive). For `Cc1cccc(CN2CCC(CNC(=O)Nc3ccc(F)c(Cl)c3)CC2)c1` the value was 39.9% (active); for `O=C(COC(=O)Cc1c[nH]c2ccccc12)NCCc1ccccc1`, 8.93% (inactive). On to `C[C@H]1[C@H](c2ccccc2)Oc2cc(Br)ccc2S(=O)(=O)N1Cc1cccc(F)c1`, for which the activation was 2.18% (inactive). Regarding `COc1cc(NC(=O)c2ccc(-c3csc(C)n3)cc2)c(OC)cc1Cl`, the activation is 3.15% (inactive). Then `COc1cc(/C=C2\SC(=O)NC2=O)ccc1OCc1ccc(Cl)nc1`, with 0.37% (inactive); and `CCCN1C(=O)c2[nH]nc(-c3ccccc3)c2C1c1ccccc1` (stereo not given), with 2.41% (inactive).
